For 76 compounds, inhibition results are on record in PubChem BioAssay AID492974 (The Scripps Research Institute Molecular Screening Center, 2010).

Activity calls are given as the source filed them.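 How the source made its calls: active means inhibition of the enzyme above 50%; inactive means the rest.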

Chain of Aspartyl aminopeptidase (Plasmodium falciparum (isolate 3D7)) (Q8I2J3 whole entry, looked up): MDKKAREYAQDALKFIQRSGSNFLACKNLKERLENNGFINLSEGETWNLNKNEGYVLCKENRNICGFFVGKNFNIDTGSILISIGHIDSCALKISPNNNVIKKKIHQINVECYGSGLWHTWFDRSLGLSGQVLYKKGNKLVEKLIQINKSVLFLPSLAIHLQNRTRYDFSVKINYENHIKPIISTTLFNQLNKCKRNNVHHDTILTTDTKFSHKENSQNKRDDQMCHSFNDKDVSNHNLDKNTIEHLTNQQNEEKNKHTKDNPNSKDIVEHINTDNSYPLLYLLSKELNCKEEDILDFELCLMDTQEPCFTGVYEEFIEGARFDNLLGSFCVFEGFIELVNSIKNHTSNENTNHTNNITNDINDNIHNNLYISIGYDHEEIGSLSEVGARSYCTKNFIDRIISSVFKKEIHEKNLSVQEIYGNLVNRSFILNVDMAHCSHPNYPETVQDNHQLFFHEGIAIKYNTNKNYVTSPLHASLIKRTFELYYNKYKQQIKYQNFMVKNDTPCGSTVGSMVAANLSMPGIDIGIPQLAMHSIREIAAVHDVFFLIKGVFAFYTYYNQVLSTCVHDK

The assay addresses Aspartyl aminopeptidase (Plasmodium falciparum (isolate 3D7)) (UniProt Q8I2J3). Kind of assay: inhibition of purified P. falciparum M18AAP – biochemical, fluorescence, powder samples, assay provider, late-stage follow-up (AID 492974). To be noted: recombinant PfM18AAP, H-Glu-NHMec fluorogenic substrate; at 5 µM; stronger effect = higher value. An outline of the steps:
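Test system: Recombinant PfM18AAP enzyme | Input: 1 µg/mL enzyme | Timing: 10 min preincubation, 30 min read | Measured by: Fluorescence, ex 370 nm / em 460 nm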
A word on the inhibition: it is the drop in the measured response relative to a control, in per cent. As to `Cc1ccc([N+](=O)[O-])cc1-c1[nH]c(-c2ccc(O)c(O)c2)nc1-c1ccccc1`, the inhibition was 83%.
Then `Cc1cc(C)cc(C(=O)n2cnnc2N)c1`, with 0% (inactive); and `O=C(NC(=S)Nn1cnnc1)c1ccccc1Br`, with 15% (inactive).
Consider `Oc1ccc(C2=Nn3c(nnc3-c3ccco3)SC2)cc1O`, for which the inhibition was 52%.
With `COc1ccc(NC(=O)NNC(=O)CCc2ccc(O)c(O)c2)cc1OC` the figure was 23% (inactive).
As to `CC1(C)CC2(CC(c3ccccc3F)c3ccc(O)c(O)c3O2)NC(=S)N1` (stereo unspecified), the inhibition is 50%.
With `O=C(O)c1cn[nH]c1-n1cnnn1` the figure was 2% (inactive).
With `O=c1c2c([N+](=O)[O-])cc([N+](=O)[O-])cc2sn1Cc1ccccc1` the figure was 44% (inactive).
With `O=C(Nn1cnnc1)c1csc2ccccc12` the figure was 22% (inactive); with `O=C(CSc1ncn[nH]1)Nc1nc(-c2ccccc2)ns1`, 7% (inactive); with `O=C(CSc1ncn[nH]1)OCN1C(=O)c2ccccc2C1=O`, 0% (inactive).
Regarding `Cc1ccc(-n2c(O)c(/C=N/n3cnnc3)c3ccccc3c2=O)cc1`, the inhibition is 18% (inactive).
Then `O=C(Nc1ccc(Cl)cc1Cl)Nn1cnnc1`, with 48% (inactive).
Then `O=C(Nc1ccc([N+](=O)[O-])cc1)Nn1cnnc1`, with 59%; and `Cc1ccc(Cl)cc1NC(=S)Nn1cnnc1`, with 17% (inactive).
Then `COc1ccc(C(=O)n2cnnc2N)cc1`, with 4% (inactive); and `O=C(CSc1nn(-c2ccccc2)c(=S)s1)Nn1cnnc1`, with 15% (inactive); and `Cc1nc(-c2ccc(O)c(O)c2)cs1`, with 74%.
With `Cc1cc(OCC(=O)Nn2cnnc2)ccc1Br`, the inhibition was 55%.
With `CS(=O)(=O)c1ccc2c(c1)sc1nc(=O)c(/C=C3/C=CC(=O)C(O)=C3)c(N)n12` the figure was 55%; with `O=C(Nc1ccccc1Cl)Nn1cnnc1`, 35% (inactive); with `Cc1nc2ccccn2c1C(=O)NNC(=O)Nc1ccccc1`, 11% (inactive).
Then `COc1cc(Br)cc(/C=N/c2ncn[nH]2)c1O`, with 0% (inactive).
Then `NCCc1ccc(O)c(O)c1`, with 40% (inactive).
In the case of `Nc1nncn1C(=O)CCCOc1ccc(Cl)cc1Cl`, the inhibition is 0% (inactive).
With `Oc1cc(O)c2c(c1)O[C@H](c1ccc(O)c(O)c1)[C@H](O)C2` the figure was 49% (inactive); with `O=C(CNC(=O)c1ccccc1)NCCc1ccc(O)c(O)c1`, 50%; with `COc1cc([N+](=O)[O-])ccc1NC(=S)Nn1cnnc1`, 52%.
With `CCN(CC)S(=O)(=O)c1ccc(C(=O)Nn2cnnc2)cc1` the figure was 26% (inactive); with `O=C(Nc1cc(Cl)ccc1Cl)Nn1cnnc1`, 54%; with `O=C(O)c1ccc(O)c(O)c1`, 21% (inactive).
Then `OC(Cn1cnnc1)c1ccccc1` (stereo unspecified), with 19% (inactive); and `Cc1cc(=O)[nH]c(SCC(=O)c2ccc(O)c(O)c2)n1`, with 0% (inactive).
For `Br/C(C=Nn1cnnc1)=C\c1ccccc1`, the inhibition is 17% (inactive).
With `O=C(CSc1nc2ccccc2c(=O)[nH]1)c1ccc(O)c(O)c1` the figure was 10% (inactive); with `CCc1ccccc1NC(=S)Nn1cnnc1`, 6% (inactive).
With `O=C(Nc1ccc(Br)cc1Cl)Nn1cnnc1` the figure was 71%; with `O=C(CSc1nnc(-c2ccccc2)o1)Nn1cnnc1`, 58%.
Then `Cc1c(Cl)cccc1NC(=O)Nn1cnnc1`, with 10% (inactive); and `CC(C)n1c(SCC(=O)Nc2nncs2)nnc1-c1ccco1`, with 5% (inactive).
For `O=C(O)CSc1ncn[nH]1`, the inhibition was 0% (inactive).
Then `CN1CCc2cccc3c2[C@@H]1Cc1ccc(O)c(O)c1-3`, with 35% (inactive); and `CC1=NNC(=O)/C1=C\c1cn(-c2ccccc2)nc1-c1ccc(F)cc1`, with 9% (inactive).
Then `O=c1c(O)c(-c2ccc(O)c(O)c2)oc2cc(O)cc(O)c12`, with 43% (inactive); and `COc1cc([N+](=O)[O-])ccc1NC(=O)Nn1cnnc1`, with 4% (inactive).
Then `COC(=O)CN(n1cnnc1)S(=O)(=O)c1ccccc1Cl`, with 26% (inactive); and `CCOC(=O)C1=C(CS(=O)(=O)c2ccc(F)cc2)NC(=O)NC1c1ccc(O)c(O)c1` (stereo unspecified), with 58%.
Turning to `O=C(Nn1cnnc1)c1ccccc1-c1ccccc1`, the inhibition is 21% (inactive).
With `CC1(C)CC(=O)c2c(oc3cc(O)c(O)cc23)C1` the figure was 29% (inactive).
Then `O=C(COc1ccccc1C(=O)N/N=C/c1ccc(O)c(O)c1)N/N=C/c1ccc(O)c(O)c1`, with 76%; and `Cc1cc(C)n2c(=S)[nH]nc2n1`, with 30% (inactive).
Consider `O=C(Nc1ccc(Cl)c(Cl)c1)Nn1cnnc1`, for which the inhibition is 63%.
With `O=c1[nH]c(=S)[nH]c(O)c1/C=C1\C=c2ccccc2=N1` the figure was 42% (inactive).
Then `CN1C(=O)N(c2cccc3ccccc23)C(n2cncn2)C1(C)C` (stereo unspecified), with 5% (inactive); and `Oc1ccc(-c2cn3ccccc3n2)cc1O`, with 42% (inactive).
For the compound `Cc1cccc(NC(=S)Nn2cnnc2)c1C`, the inhibition was 13% (inactive).
With `COC(=O)CN(n1cnnc1)S(=O)(=O)c1ccc(C)cc1` the figure was 0% (inactive).
With `Oc1ccc(-c2csc(-c3cccnc3)n2)cc1O` the figure was 81%; with `Cc1ccc(NC(=S)Nn2cnnc2)c(C)c1`, 3% (inactive); with `S=C(Nc1cc(Cl)ccc1Cl)Nn1cnnc1`, 24% (inactive).
With `O=C(Nc1cccc(C(F)(F)F)c1)Nn1cnnc1`, the inhibition was 27% (inactive).
With `Oc1ccc(-c2csc(-c3ccccc3)n2)cc1O` the figure was 90%; with `O=[N+]([O-])c1cc([N+](=O)[O-])c2cccnc2c1Oc1ccccc1O`, 16% (inactive); with `Oc1ccc(/C=C/c2cc(O)cc(O)c2)cc1`, 50%.
For the compound `COc1ccc2nc(C)cc(SCC(=O)N/N=C/c3ccc(O)c(O)c3)c2c1`, the inhibition was 63%.
Then `O=S(=O)(Nn1cnnc1)c1ccccc1`, with 10% (inactive).
Then `Cc1ccc(Cl)cc1NC(=O)Nn1cnnc1`, with 35% (inactive); and `COC(=O)CN(n1cnnc1)S(=O)(=O)c1ccccc1`, with 0% (inactive).
As to `COc1cccc2c(SCC(=O)N/N=C/c3ccc(O)c(O)c3)cc(C)nc12`, the inhibition was 51%.
With `Oc1ccc(CCNc2c3ccccc3nc3ccccc23)cc1O` the figure was 52%; with `COC(=O)c1cc(C(=O)Nn2cnnc2)cc([N+](=O)[O-])c1`, 48% (inactive).
Consider `O=c1[nH]c(CSc2ncn[nH]2)nc2ccccc12`, for which the inhibition is 0% (inactive).
With `COc1cccc(-c2cc(C(=O)Nn3cnnc3)c3ccccc3n2)c1` the figure was 25% (inactive); with `COc1ccc(Cl)cc1NC(=O)Nn1cnnc1`, 22% (inactive); with `O=C(Nc1cccc(Cl)c1Cl)Nn1cnnc1`, 29% (inactive).
Regarding `CCC(C)c1ccc(O)c(N)c1` (stereo unspecified), the inhibition is 65%.
